Reference: ChEMBL document CHEMBL3779798, “Novel seleno- and thio-urea derivatives with potent in vitro activities against several cancer cell lines” (Eur J Med Chem, 2016)

How the values were obtained:
Type in all cases: functional, cell-based
[1] = Anticancer activity against human BxPC3 cells assessed as inhibition of cell growth after 72 hrs by MTT assay; details: BXPC-3, 72 h
Method in brief: (§1)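 MTT assay at 3,000 cells/well. Cells treated with DMSO or seven concentrations from 0.5 to 50 µM for 24, 48 or 72 h. MTT added 3 h before the end point; formazan dissolved in DMSO and read at 570 and 630 nm. IC50 is the concentration giving 50% growth inhibition. Media: PANC-1, BxPC3 and 1205Lu in DMEM; DU145 and A549 in RPMI 1640; HT29, HCT116 and RKO in McCoy's 5A, all with 10% FBS and pen/strep, at 37 °C and 5% CO2.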

[2] = Anticancer activity against human BxPC3 cells assessed as inhibition of cell growth after 48 hrs by MTT assay; details: BXPC-3, 48 h; method in brief: as §1
A549 [3] = assay: Anticancer activity against human A549 cells assessed as inhibition of cell growth after 48 hrs by MTT assay; details: A549, 48 h; method in brief: as §1
[4] = Anticancer activity against human HCT116 cells assessed as inhibition of cell growth after 48 hrs by MTT assay; details: HCT-116, 48 h; method in brief: as §1
[5] = Anticancer activity against human DU145 cells assessed as inhibition of cell growth after 24 hrs by MTT assay; details: DU-145, 24 h; method in brief: as §1
[6] = Anticancer activity against human BxPC3 cells assessed as inhibition of cell growth after 24 hrs by MTT assay; details: BXPC-3, 24 h; method in brief: as §1
[7] = Anticancer activity against human PANC1 cells assessed as inhibition of cell growth after 72 hrs by MTT assay; details: PANC-1, 72 h; method in brief: as §1
[8] = Anticancer activity against human 1205 Lu cells assessed as inhibition of cell growth after 72 hrs by MTT assay; method in brief: as §1
[9] = Anticancer activity against human PANC1 cells assessed as inhibition of cell growth after 24 hrs by MTT assay; details: PANC-1, 24 h; method in brief: as §1
[10] = Anticancer activity against human DU145 cells assessed as inhibition of cell growth after 48 hrs by MTT assay; details: DU-145, 48 h; method in brief: as §1
A549 [11] = assay: Anticancer activity against human A549 cells assessed as inhibition of cell growth after 72 hrs by MTT assay; details: A549, 72 h; method in brief: as §1
[12] = Anticancer activity against human DU145 cells assessed as inhibition of cell growth after 72 hrs by MTT assay; details: DU-145, 72 h; method in brief: as §1
[13] = Anticancer activity against human HCT116 cells assessed as inhibition of cell growth after 72 hrs by MTT assay; details: HCT-116, 72 h; method in brief: as §1
[14] = Anticancer activity against human 1205 Lu cells assessed as inhibition of cell growth after 48 hrs by MTT assay; method in brief: as §1
[15] = Anticancer activity against human PANC1 cells assessed as inhibition of cell growth after 48 hrs by MTT assay; details: PANC-1, 48 h; method in brief: as §1
[16] = Anticancer activity against human 1205 Lu cells assessed as inhibition of cell growth after 24 hrs by MTT assay; method in brief: as §1
A549 [17] = assay: Anticancer activity against human A549 cells assessed as inhibition of cell growth after 24 hrs by MTT assay; details: A549, 24 h; method in brief: as §1
[18] = Anticancer activity against human HCT116 cells assessed as inhibition of cell growth after 24 hrs by MTT assay; details: HCT-116, 24 h; method in brief: as §1

SMILES	IC50 [1] [µM]	IC50 [2] [µM]	IC50 (A549 [3]) [µM]	IC50 [4] [µM]	IC50 [5] [µM]	IC50 [6] [µM]	IC50 [7] [µM]	IC50 [8] [µM]	IC50 [9] [µM]	IC50 [10] [µM]	IC50 (A549 [11]) [µM]	IC50 [12] [µM]	IC50 [13] [µM]	IC50 [14] [µM]	IC50 [15] [µM]	IC50 [16] [µM]	IC50 (A549 [17]) [µM]	IC50 [18] [µM]
N=C(N)SCc1ccc2ccccc2n1	25.7	37.3	> 50	28.5	> 50	> 50	> 50	39.2	> 50	> 50	> 50	31.6	22.9	> 50	> 50	> 50	> 50	> 50
N=C(N)[Se]Cc1cc2c(cc1Br)OCO2	36.9	> 50	> 50	31.8	> 50	> 50	16.5	21.8	> 50	> 50	36.3	> 50	23.9	> 50	24.7	> 50	> 50	> 50
N=C(N)SCc1c2ccccc2nc2ccccc12	46.3	> 50	> 50	> 50	> 50	> 50	> 50	> 50	> 50	> 50	> 50	> 50	45.1	> 50	> 50	> 50	> 50	> 50
N=C(N)[Se]Cc1c2ccccc2nc2ccccc12	8.2	10.5	14.9	16.7	31.8	20.4	9.8	11.6	12.1	14.9	6.2	12.9	14.4	16.7	11.6	13	34.4	31.8
Cc1noc(C)c1CSC(=N)N	47.2	> 50	> 50	> 50	> 50	> 50	> 50	> 50	> 50	> 50	> 50	> 50	> 50	> 50	> 50	> 50	> 50	> 50
COc1cc2oc(=O)cc(C[Se]C(=N)N)c2cc1OC	6.6	> 50	5.2	8.9	11.4	> 50	10	1.9	20.6	8.4	4.5	6.8	6.6	4.4	19.4	21	15.7	26.7
N=C(N)[Se]CN1C(=O)c2ccccc2C1=O	18.8	19.1	7.8	17.9	18.8	19.8	12.6	9.3	23.5	14	5.5	6.9	15.6	13.2	15.3	19	11.2	29.2
N=C(N)[Se]Cc1ccc(-n2cccc2)cc1	8.3	14.7	16.3	> 50	> 50	> 50	> 50	> 50	> 50	> 50	12.8	> 50	> 50	> 50	> 50	> 50	25.3	> 50
